The record followed here is ChEMBL document CHEMBL2380226, “Novel dual cyclooxygenase and lipoxygenase inhibitors targeting hyaluronan-CD44v6 pathway and inducing cytotoxicity in colon cancer cells” (Bioorg Med Chem, 2013).

pIC50: −log10 of the molar value. The source made the active and inactive calls. No cut-off for these calls is given here.

In series [1] the test system is HT-29. Put plainly: Inhibition of hyaluronan-induced CD44 antigen variant exon 6 activity in human HT29 cells assessed as decrease in COX-2 expression at 10 uM. Type of series: cell-based.
The target in series [2] is T1, Prostaglandin G/H synthase 1 (Ovis aries, UniProt P05979).
T1 sequence (P05979 whole entry): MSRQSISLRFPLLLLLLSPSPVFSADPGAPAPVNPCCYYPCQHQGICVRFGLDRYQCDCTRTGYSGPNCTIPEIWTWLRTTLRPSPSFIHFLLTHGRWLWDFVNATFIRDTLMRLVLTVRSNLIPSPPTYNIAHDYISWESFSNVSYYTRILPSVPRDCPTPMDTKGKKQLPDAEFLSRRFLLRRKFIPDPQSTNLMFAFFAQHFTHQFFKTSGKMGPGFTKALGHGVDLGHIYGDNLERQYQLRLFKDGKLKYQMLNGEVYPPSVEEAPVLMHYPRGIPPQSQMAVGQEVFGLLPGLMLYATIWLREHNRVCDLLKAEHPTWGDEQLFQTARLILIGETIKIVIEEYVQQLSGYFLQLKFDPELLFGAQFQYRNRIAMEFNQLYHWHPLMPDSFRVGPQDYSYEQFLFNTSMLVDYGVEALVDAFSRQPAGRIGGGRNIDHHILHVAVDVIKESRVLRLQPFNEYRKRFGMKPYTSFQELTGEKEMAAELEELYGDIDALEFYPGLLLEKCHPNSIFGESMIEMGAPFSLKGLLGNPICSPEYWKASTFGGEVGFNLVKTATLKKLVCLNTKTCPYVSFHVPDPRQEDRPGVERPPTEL
In words: Inhibition of ram seminal vesicle COX-1 using arachidonic acid as substrate assessed as production of PGF2alpha by enzyme immunoassay in presence of stannous chloride. The essentials: (§1)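 PGH2 formed by the enzyme is reduced with stannous chloride to PGF, which is quantified by competitive EIA. PGs compete with a PG-acetylcholinesterase tracer for PG antiserum, and the complex is captured on an anti-rabbit antibody-coated well. Ellman's reagent is developed and absorbance is read at 405 nm. Percent inhibition is taken against control incubations, and IC50 comes from the concentration-inhibition curve.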

The nature of series [3]: Inhibition of hyaluronan-induced CD44 antigen variant exon 6 activity in mouse APC10.1 cells expressing Has2 assessed as decrease in cell survival after 18 hrs by MTS assay. It is filed as cell-based. An outline of the steps:
(§2)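 Cells were harvested, counted and seeded at 20 × 10^3 per well. After 18 h the medium was replaced with medium containing the agents. MTS/PMS reagent was freshly prepared at 2/0.92 mg/mL in DPBS and added in excess, then incubated at 5% CO2. Absorbance was read at 490 nm at 90 min, and cell-free blank absorbance was subtracted. IC50 is the concentration giving 50% inhibition of proliferation, reported as mean ± S.D. (three replicates of 4 independent analyses).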
For orientation: Tetrazolium dyes change colour on reduction, which living cells bring about.

A short description of series [4]: Inhibition of potato 5-LOX using arachidonic acid as substrate assessed as production of hydroperoxides after 5 mins […]. Further details: species or system Solanum tuberosum. The essentials:
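Potato 5-LOX was tested with a commercial lipoxygenase screening kit that measures hydroperoxides. Compounds were dissolved in minimal DMSO and diluted in the supplied buffer. The reaction was started with arachidonic acid and shaken for 5 min. Chromogen was added, shaken for 5 min, and absorbance read at 500 nm. Percent inhibition was taken against control, and IC50 was derived from the concentration-inhibition curve from duplicate determinations.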

Series [5] in a line: Inhibition of hyaluronan-induced CD44 antigen variant exon 6 activity in human HT-29 cells expressing Has2 assessed as decrease in cell survival after 18 hrs by MTS assay. Type of series: cell-based. The note with it: HT-29, 18 h. The essentials: as §2
A short description of series [6]: Inhibition of hyaluronan-induced CD44 antigen variant exon 6 activity in human HCA-7 cells expressing Has2 assessed as decrease in cell survival after 18 hrs by MTS assay. Type of series: cell-based. The settings on record: HCA-7, 18 h. The essentials: as §2
Series [7] in a line: Cytotoxicity against human HCA-7 cells assessed as decrease in cell survival after 18 hrs by MTS assay. It is filed as functional, cell-based. The settings on record: HCA-7, 18 h. An outline of the steps:
as §2

Series [8] deals with HT-29. In words: Inhibition of hyaluronan-induced CD44 antigen variant exon 6 activity in human HT29 cells assessed as decrease in 5-LOX expression at 10 uM. It is filed as cell-based.
Series [9] in a line: Cytotoxicity against mouse APC10.1 cells assessed as decrease in cell survival after 18 hrs by MTS assay. Type of series: functional, cell-based. An outline of the steps:
as §2

Series [10] has as its system HT-29. In words: Cytotoxicity against human HT-29 cells assessed as decrease in cell survival after 18 hrs by MTS assay. The note with it: HT-29, 18 h. It is filed as functional, cell-based. The essentials: as §2
The species named for series [11] is Mus musculus. In words: Inhibition of hyaluronan-induced CD44 antigen variant exon 6 activity in mouse APC10.1 cells assessed as cell growth inhibition after 18 hrs by MTS assay. It is filed as cell-based. An outline of the steps: as §2
A further series is filed under the species Ovis aries. Put plainly: Selectivity ratio of IC50 for sheep placental COX-2 to IC50 for ram seminal vesicle COX-1. It is filed as tissue-based.
The test system of series [12] is HCA-7. In words: Cytotoxicity against human HCA-7 cells assessed as growth inhibition after 18 hrs by MTS assay. It is filed as functional, cell-based. An outline of the steps: as §2
The target of series [13] is T2, Prostaglandin G/H synthase 2 (Ovis aries, UniProt P79208).
T2 sequence (P79208 whole entry): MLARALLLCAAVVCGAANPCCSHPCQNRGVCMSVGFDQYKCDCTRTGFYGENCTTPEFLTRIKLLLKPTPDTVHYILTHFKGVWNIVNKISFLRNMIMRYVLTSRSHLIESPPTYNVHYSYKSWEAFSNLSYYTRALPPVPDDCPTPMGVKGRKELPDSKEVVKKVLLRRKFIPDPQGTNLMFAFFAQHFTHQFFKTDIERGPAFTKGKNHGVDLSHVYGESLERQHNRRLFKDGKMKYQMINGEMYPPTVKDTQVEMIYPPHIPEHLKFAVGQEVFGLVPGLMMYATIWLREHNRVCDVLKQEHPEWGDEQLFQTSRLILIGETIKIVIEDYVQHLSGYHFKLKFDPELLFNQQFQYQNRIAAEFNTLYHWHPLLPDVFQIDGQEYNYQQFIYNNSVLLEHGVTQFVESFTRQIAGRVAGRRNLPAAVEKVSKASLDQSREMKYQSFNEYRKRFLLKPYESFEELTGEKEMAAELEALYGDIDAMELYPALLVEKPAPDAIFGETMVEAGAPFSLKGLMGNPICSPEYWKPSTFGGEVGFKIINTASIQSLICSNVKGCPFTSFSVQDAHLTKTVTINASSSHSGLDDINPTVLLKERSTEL
In words: Inhibition of sheep placental COX-2 using arachidonic acid as substrate assessed as production of PGF2alpha by enzyme immunoassay in presence of stannous chloride. The essentials: as §1

Series [14] relates to HT-29. Put plainly: Cytotoxicity against human HT-29 cells assessed as growth inhibition after 18 hrs by MTS assay. Type of series: functional, cell-based. An outline of the steps: as §2
For series [15], the system named is HT-29. In words: Cytotoxicity against human HT-29 cells assessed as growth inhibition at 2 to 50 uM after 24 hrs by MTT assay. Type of series: functional, cell-based. An outline of the steps:
(§3)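 Cells were treated for 24 h at four concentrations in triplicate. MTT (stock 5 mg/ml in PBS, pH 7.2, filtered) was then added and incubated for 4 h at 37°C. Formazan was solubilized with 10% SDS in 0.01 N HCl, and absorbance was read at 570 nm to give viability.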

Series [16] in a line: Cytotoxicity against rat IEC-6 cells assessed as growth inhibition at 2 to 50 uM after 24 hrs by MTT assay. Type of series: cell-based. The settings on record: iec-6, 24 h. An outline of the steps:
as §3

The species entered for series [17] is Mus musculus. Put plainly: Cytotoxicity against mouse APC10.1 cells expressing COX and LOX assessed as growth inhibition at 2 to 50 uM after 24 hrs by MTT assay. It is filed as functional, cell-based. An outline of the steps:
as §3

Series [18] relates to HCA-7. Put plainly: Cytotoxicity against human HCA-7 cells assessed as growth inhibition at 2 to 50 uM after 24 hrs by MTT assay. Type of series: functional, cell-based. An outline of the steps: as §3
The species entered for series [19] is Mus musculus. In words: Inhibition of hyaluronan-induced CD44 antigen variant exon 6 activity in mouse APC10.1 cells assessed as cell growth inhibition at 2 to 50 uM after 24 hrs by MTT assay. It is filed as cell-based. An outline of the steps: as §3

Consider `CC(C)(C)C1=CC(=NNC(=O)c2ccccc2)C=C(C(C)(C)C)C1=O`, for which the inhibition entry in the series with HT-29 [1] and in the series with HT-29 [8] was “Active” each time. Moreover, the pIC50 (commonly the negative decadic logarithm of the IC50, by convention in mol/L) in [2] was 4.85; in series [3], 4.51; in series [4], 5.29; in series [5], 4.41; in series [6] it was 4.58; in series [7], 4.90. The pIC50 in [9] was 4.70; in the series with HT-29 [10], 4.82; in [13], 5.02. The “growth inhibition (GI)” value in the series listed under Mus musculus [11], with HCA-7 [12] and in the series with HT-29 [14] was “Dose-dependent effect” in each case. The Ratio IC50 in the series listed under Ovis aries was 0.68.

With `CC(C)(C)c1cc(/C=C2\SC(N)=NC2=O)cc(C(C)(C)C)c1O` [DARBUFELONE], the figures for the pIC50 in [2] and in [13] were 4.46 and 6.32, respectively.

As for `Cc1ccc(-c2cc(C(F)(F)F)nn2-c2ccc(S(N)(=O)=O)cc2)cc1` [CELECOXIB], the inhibition entry in the series on HT-29 [1] and in the series with HT-29 [8] was “Active” in each case. For the same molecule, the pIC50 in [3] is 5.22; in [5] it was 4.74; in series [6] it was 4.76; in series [7], 5.70; in [9], 5.38; in the series on HT-29 [10], 5.52. Moreover, the “growth inhibition (GI)” value in the series filed under Mus musculus [11], with HCA-7 [12] and in the series with HT-29 [14] was “Dose-dependent effect” in each case.

Turning to `CC(C)(C)C1=CC(=NNC(=O)c2cccnc2)C=C(C(C)(C)C)C1=O`, the “growth inhibition (GI)” value in the series with HT-29 [15], in the series listed under Mus musculus [17], in the series with HCA-7 [18] and in the series filed under Mus musculus [19] was “Active” in each case. Besides, the inhibition entry in the series on HT-29 [1] and in the series on HT-29 [8] was “Active” throughout. Moreover, the pIC50 was 4.31 in [2]; 4.91 in [3]; 4.54 in series [5]; 4.46 in series [6]; 5.19 in [7]; 5.12 in [9]. The pIC50 with HT-29 [10] was 4.96; in [13], 5.03. Moreover, the Activity result in series [16] is recorded as “Non-toxic”. The “growth inhibition (GI)” value in the series filed under Mus musculus [11], with HCA-7 [12] and with HT-29 [14] was “Dose-dependent effect” each time. Further, the Ratio IC50 in the series filed under Ovis aries was 0.19.

`CC(C)(C)C1=CC(=NNC(=O)c2ccncc2)C=C(C(C)(C)C)C1=O`: the inhibition entry with HT-29 [1] and with HT-29 [8] was “Active” throughout. Moreover, the pIC50 in series [2] is 4.25; in series [3], 4.74; in series [4], 4.70; in [5], 5.27; in series [6], 4.41; in [7], 4.92. Moreover, the pIC50 is 5.05 in series [9], 4.82 with HT-29 [10] and 5.12 in series [13]. In addition, the “growth inhibition (GI)” value in the series listed under Mus musculus [11], with HCA-7 [12] and with HT-29 [14] was “Dose-dependent effect” in each case. Besides, in the series listed under Ovis aries, the Ratio IC50 worked out at 0.14.

For the molecule `CC(C)(C)c1cc(/C=C2\SC(=N)NC2=O)cc(C(C)(C)C)c1O` [DARBUFELONE], in series [4], the pIC50 was 6.11. Besides, in the series filed under Ovis aries, the Ratio IC50 was 0.014.
